Columns and labels:
Cytochrome P450 2C8 = target: T1, Cytochrome P450 2C8 (Homo sapiens, UniProt P10632); assay: Activity of human CYP2C8 expressed in microsomes isolated from baculovirus infected insect cell assessed as enzyme-mediated 2-mercapto-3-(4-((6-methoxy-1-methyl-1H-benzo[d]imidazol-2-yl)methoxy)phenyl)propanoic acid formation at 20 uM after 2 hrs by radio-HPLC/LC-MS/MS analysis in presence of NADPH-generating system; format: ADME
T1 sequence (P10632 whole entry): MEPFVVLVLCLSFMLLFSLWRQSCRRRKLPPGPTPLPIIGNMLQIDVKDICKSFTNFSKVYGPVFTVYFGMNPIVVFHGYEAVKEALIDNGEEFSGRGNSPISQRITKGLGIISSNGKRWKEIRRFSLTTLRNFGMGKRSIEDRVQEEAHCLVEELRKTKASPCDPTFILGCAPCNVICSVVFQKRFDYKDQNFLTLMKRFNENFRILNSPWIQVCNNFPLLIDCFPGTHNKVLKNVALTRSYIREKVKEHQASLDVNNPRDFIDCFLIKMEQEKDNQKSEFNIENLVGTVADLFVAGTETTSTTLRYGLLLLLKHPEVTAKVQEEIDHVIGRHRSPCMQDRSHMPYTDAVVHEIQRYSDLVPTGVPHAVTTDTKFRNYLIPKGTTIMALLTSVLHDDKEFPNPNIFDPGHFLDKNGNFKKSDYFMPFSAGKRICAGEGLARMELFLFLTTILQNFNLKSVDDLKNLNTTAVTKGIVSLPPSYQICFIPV
Summary of the method: (§1)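 Baculovirus/insect-cell microsomes expressing single human CYPs, 1 mg/ml protein, with 50 mM potassium phosphate (pH 7.4) or 100 mM Tris-HCl (pH 7.5). NADPH-generating system: 2 mM NADP⁺, 20 mM glucose 6-phosphate, 2 units/ml G6PDH, 10 mM MgCl₂. [¹⁴C]rivoglitazone at 20 μM, 2 h at 37°C with shaking. Control used insect-cell control supersomes. Stopped with acetonitrile; supernatant concentrated under nitrogen; metabolites analysed by radio-HPLC, LC-MS and LC-MS/MS.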

Cytochrome P450 2C9 = Cytochrome P450 2C9 (Homo sapiens, UniProt P11712); assay: Activity of human CYP2C9 expressed in microsomes isolated from baculovirus infected insect cell assessed as enzyme-mediated (2S,3S,4S,5R,6R)-3,4,5-trihydroxy-6-(5-(4-((6-methoxy-1-methyl-1H-benzo[d]imidazol-2-yl)methoxy)benzyl)-2,4-dioxothiazolidin-3-yl)tetrahydro-2H-pyran-2-carboxylic acid formation at 20 uM after 2 hrs by radio-HPLC/LC-MS/MS analysis in presence of UDPGA and UDPGA/SAM; format: ADME
[1] = target: T2, UDP-glucuronosyltransferase 2B7 (Homo sapiens, UniProt P16662); assay: Activity of human UGT2B7 expressed in microsomes isolated from baculovirus infected insect cell assessed as enzyme-mediated 3-(4-((6-methoxy-1-methyl-1H-benzo[d]imidazol-2-yl)methoxy)phenyl)-2-(methylthio)propanamide formation at 20 uM after 4 hrs by radio-HPLC/LC-MS/MS analysis in presence of NADPH-generating system/SAM in presence of UDPGA and UDPGA/SAM; format: ADME
T2 sequence (P16662 whole entry): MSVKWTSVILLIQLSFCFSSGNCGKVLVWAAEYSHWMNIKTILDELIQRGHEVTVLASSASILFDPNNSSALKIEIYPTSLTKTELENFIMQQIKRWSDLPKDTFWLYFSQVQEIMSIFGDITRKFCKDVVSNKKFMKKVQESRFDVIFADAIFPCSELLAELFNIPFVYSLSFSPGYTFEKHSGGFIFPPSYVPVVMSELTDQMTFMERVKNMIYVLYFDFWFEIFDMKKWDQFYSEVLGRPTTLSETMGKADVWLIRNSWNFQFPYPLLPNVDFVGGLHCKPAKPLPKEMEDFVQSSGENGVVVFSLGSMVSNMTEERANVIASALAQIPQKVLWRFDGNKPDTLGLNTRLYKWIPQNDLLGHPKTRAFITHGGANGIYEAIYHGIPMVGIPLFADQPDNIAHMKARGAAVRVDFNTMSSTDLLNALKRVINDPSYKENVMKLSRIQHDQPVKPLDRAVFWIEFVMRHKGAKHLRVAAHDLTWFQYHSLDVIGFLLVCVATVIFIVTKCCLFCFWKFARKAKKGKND

Cytochrome P450 1A2 [2] = target: T3, Cytochrome P450 1A2 (Homo sapiens, UniProt P05177); assay: (§2) Activity of human CYP1A2 expressed in microsomes isolated from baculovirus infected insect cell assessed as enzyme-mediated 2-amino-3-((1-carboxy-2-(4-((6-methoxy-1-methyl-1H-benzo[d]imidazol-2-yl)methoxy)phenyl)ethyl)disulfanyl)propanoic acid formation at 20 uM after 2 hrs by radio-HPLC/LC-MS/MS analysis; format: ADME; summary of the method: as §1
T3 sequence (P05177 whole entry): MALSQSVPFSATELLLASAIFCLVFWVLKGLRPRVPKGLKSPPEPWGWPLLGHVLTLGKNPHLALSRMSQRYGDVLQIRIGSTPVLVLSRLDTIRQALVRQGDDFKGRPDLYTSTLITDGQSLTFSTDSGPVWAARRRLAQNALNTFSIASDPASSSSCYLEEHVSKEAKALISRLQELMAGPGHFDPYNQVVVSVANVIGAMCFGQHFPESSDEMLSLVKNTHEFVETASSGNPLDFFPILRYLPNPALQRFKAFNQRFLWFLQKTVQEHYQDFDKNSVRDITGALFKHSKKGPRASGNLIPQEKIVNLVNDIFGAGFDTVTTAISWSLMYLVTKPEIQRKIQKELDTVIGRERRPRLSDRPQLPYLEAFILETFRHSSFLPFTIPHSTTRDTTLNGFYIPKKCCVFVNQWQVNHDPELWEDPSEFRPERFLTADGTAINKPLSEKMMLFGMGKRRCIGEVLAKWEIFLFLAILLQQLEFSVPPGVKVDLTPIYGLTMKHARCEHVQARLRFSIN

[3] = Drug metabolism in monkey hepatocytes assessed as formation of 2-mercapto-3-(4-((6-methoxy-1-methyl-1H-benzo[d]imidazol-2-yl)methoxy)phenyl)propanoic acid at 30 uM after 3 hrs by radio-HPLC/LC-MS/MS analysis in presence of UDPGA, UDPGA/SAM and NADPH-generating system; settings: cynomolgus monkey
Liver microsome [4] = assay: Drug metabolism in human liver microsomes assessed as formation of 2-((4-((2,4-dioxothiazolidin-5-yl)methyl)phenoxy)methyl)-1-methyl-1H-benzo[d]imidazol-6-yl hydrogen sulfate at 20 uM by radio-HPLC/LC-MS/MS analysis; format: ADME
Cytochrome P450 1A2 [5] = target: T3, Cytochrome P450 1A2; assay: Activity of human CYP1A2 expressed in microsomes isolated from baculovirus infected insect cell assessed as enzyme-mediated 5-hydroxy-5-(4-((6-methoxy-1-methyl-1H-benzo[d]imidazol-2-yl)methoxy)benzyl)thiazolidine-2,4-dione formation at 20 uM after 2 hrs by radio-HPLC/LC-MS/MS analysis in presence of NADPH-generating system and NADPH-generating system/SAM; format: ADME; summary of the method: as §1
Cytochrome P450 3A5 = Cytochrome P450 3A5 (Homo sapiens, UniProt P20815); assay: as §2, with “CYP3A5” for “CYP1A2”; format: ADME
Summary of the method: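 Baculovirus-insect-cell microsomes expressing the human CYP (1 mg/ml protein) were incubated with [14C]rivoglitazone (20 μM) in 50 mM potassium phosphate (pH 7.4) or 100 mM Tris-HCl (pH 7.5) with an NADPH-generating system (2 mM NADP+, 20 mM glucose 6-phosphate, 2 units/ml G6PDH, 10 mM MgCl2) for 2 h at 37°C. Insect-cell control supersomes served as the control. Reactions were stopped with acetonitrile, and the concentrated supernatants were analysed by radio-HPLC, LC-MS and LC-MS/MS.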

Liver microsome [6] = assay: Drug metabolism in Sprague-Dawley rat liver microsomes assessed as formation of 2-hydroxy-3-(4-((6-methoxy-1-methyl-1H-benzo[d]imidazol-2-yl)methoxy)phenyl)propanamide at 20 uM after 2 hrs by radio-HPLC/LC-MS/MS analysis in presence of NADPH-generating system and NADPH-generating system/SAM; format: ADME

Measured: Drug metabolism

Cytochrome P450 2C9, sequence (P11712 whole entry): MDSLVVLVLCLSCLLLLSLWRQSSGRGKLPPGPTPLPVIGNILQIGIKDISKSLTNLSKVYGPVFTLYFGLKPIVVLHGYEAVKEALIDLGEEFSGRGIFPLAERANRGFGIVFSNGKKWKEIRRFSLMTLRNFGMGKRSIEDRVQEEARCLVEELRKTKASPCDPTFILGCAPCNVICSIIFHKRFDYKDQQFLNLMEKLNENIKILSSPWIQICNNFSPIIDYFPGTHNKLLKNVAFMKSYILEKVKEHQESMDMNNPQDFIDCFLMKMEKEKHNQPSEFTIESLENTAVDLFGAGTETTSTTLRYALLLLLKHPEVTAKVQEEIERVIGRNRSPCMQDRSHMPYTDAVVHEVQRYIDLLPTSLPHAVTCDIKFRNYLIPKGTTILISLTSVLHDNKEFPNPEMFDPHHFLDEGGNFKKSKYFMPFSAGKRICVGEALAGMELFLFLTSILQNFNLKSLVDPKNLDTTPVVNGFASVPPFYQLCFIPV
Cytochrome P450 3A5, sequence (P20815 whole entry): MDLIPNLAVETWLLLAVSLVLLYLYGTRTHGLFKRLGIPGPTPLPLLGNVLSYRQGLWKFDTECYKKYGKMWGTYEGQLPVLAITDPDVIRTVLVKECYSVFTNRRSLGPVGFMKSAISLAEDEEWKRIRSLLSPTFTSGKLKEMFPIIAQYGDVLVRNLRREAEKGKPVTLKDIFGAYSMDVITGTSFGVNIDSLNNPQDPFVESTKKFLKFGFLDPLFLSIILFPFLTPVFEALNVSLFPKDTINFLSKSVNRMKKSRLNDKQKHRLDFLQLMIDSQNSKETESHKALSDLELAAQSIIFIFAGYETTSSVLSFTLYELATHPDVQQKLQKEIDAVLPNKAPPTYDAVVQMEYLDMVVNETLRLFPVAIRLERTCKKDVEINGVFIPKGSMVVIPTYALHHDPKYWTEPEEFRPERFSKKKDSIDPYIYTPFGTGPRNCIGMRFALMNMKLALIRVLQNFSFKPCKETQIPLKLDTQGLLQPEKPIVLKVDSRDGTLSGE

COc1ccc2nc(COc3ccc(C[14CH]4SC(=O)NC4=O)cc3)n(C)c2c1.Cl (racemic)
metabolite_not_detected: Cytochrome P450 2C9 | [1] | Cytochrome P450 1A2 [2] | [3] | Liver microsome [4] | Cytochrome P450 3A5
metabolite_detected: Cytochrome P450 2C8 | Cytochrome P450 1A2 [5] | Liver microsome [6]

From ChEMBL document CHEMBL3526048, “In vitro metabolism of rivoglitazone, a novel peroxisome proliferator-activated receptor γ agonist, in rat, monkey, and human liver microsomes and freshly isolated hepatocytes” (Drug Metab Dispos, 2011)
